# In ChEMBL document CHEMBL3351736, “A promising camptothecin derivative: Semisynthesis, antitumor activity and intestinal permeability” (Eur J Med Chem, 2014):
# Activity calls are given as the source filed them. The calls are words filed in the database; no cut-off is given here.
# Legend:
# [1] = Effective permeability from apical to basolateral side in human Caco2 cells at 50 uM after 15 to 90 mins by HPLC analysis; assay type: ADME, cell-based; settings: Caco-2, read-out: Peff
# Procedure, shortened: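 Caco-2 monolayers grown 19-22 days on polycarbonate transwell inserts (4.2 cm², 0.4 µm pore) at 37 °C, 5% CO2; TEER checked before and after each run. Compound added to donor side at 37 °C, 50 rpm. Receiver sampled at 15, 30, 60 and 90 min; donor sampled at start and end. HPLC analysis. Sodium azide, when used, placed on both sides. Three independent experiments.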
# Caco-2 [2] = test: Induction of apoptosis in human Caco2 cells assessed as vital cells at 0.05 uM after 48 hrs by Annexin V/propidium iodide staining-based flow cytometric analysis (reference value: 96.67 +/- 1.02%); assay type: functional
# Caco-2 [3] = test: Induction of apoptosis in human Caco2 cells assessed as late apoptotic cells at 0.05 uM after 24 hrs by Annexin V/propidium iodide staining-based flow cytometric analysis (reference value: 2.20 +/- 0.77%); assay type: functional
# Caco-2 [4] = test: Induction of apoptosis in human Caco2 cells assessed as necrotic cells at 0.5 uM after 24 hrs by Annexin V/propidium iodide staining-based flow cytometric analysis (reference value: 0.41 +/- 0.02%); assay type: functional
# MDA-MB-231 [5] = test: Cytotoxicity against human MDA-MB-231 cells after 24 hrs by MTT assay; assay type: functional, cell-based; settings: MDA-MB-231, 24 h
# Procedure, shortened: (§1)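 Cells seeded at 25000 per well and held 24 h at 37 °C in 5% CO2. Medium was then renewed and compounds added at increasing concentrations (DMSO 0.1%, or water for topotecan) for 24 h. MTT solution (5 mg/mL) was added for 3 h at 37 °C, then absorbance read at 570 nm, corrected at 630 nm. IC50 in µM.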
# [6] = Efflux ratio of effective permeability from basolateral to apical side over apical to basolateral side in human Caco2 cells at 10 to 50 uM after 15 to 90 mins by HPLC analysis; assay type: ADME, cell-based; settings: Caco-2
# Procedure, shortened: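 Caco-2 monolayers (400,000 cells per polycarbonate transwell insert, 0.4 µm pores) grown in DMEM for 19-22 days at 37 °C and 5% CO2. TEER was checked before and after each run. Compound was placed on the donor side and buffer on the receiver side, in both apical-to-basal and basal-to-apical directions, at 37 °C with 50 rpm orbital shaking. Receiver samples were taken at 15, 30, 60 and 90 min with buffer replaced, and donor samples at start and end. Analysis was by HPLC; three independent experiments.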
# A-375 [7] = test: Cytotoxicity against human A375 cells after 24 hrs by MTT assay; assay type: functional, cell-based; settings: A-375, 24 h; procedure, shortened: as §1
# Caco-2 [8] = test: Induction of apoptosis in human Caco2 cells assessed as necrotic cells at 0.05 uM after 48 hrs by Annexin V/propidium iodide staining-based flow cytometric analysis (reference value: 0.41 +/- 0.02%); assay type: functional
# Jurkat = test: Cytotoxicity against human Jurkat cells after 24 hrs by MTT assay; assay type: functional, cell-based; procedure, shortened: as §1
# MDA-MB-231 [9] = test: Induction of apoptosis in human MDA-MB-231 cells assessed as inhibition of DNA synthesis after 24 hrs by BrdU staining-based ELISA; assay type: functional, cell-based
# Procedure, shortened: (§2)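 Cells seeded at 25,000/well; compounds added 24 h after seeding at a range of concentrations and incubated 24 h. Cells fixed, then colorimetric BrdU-incorporation ELISA. Absorbance read at 370-492 nm over 3 intervals of 5 min. Mean of three separate experiments with triplicate samples.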
# HeLa [10] = test: Cytotoxicity against human HeLa cells after 24 hrs by MTT assay; assay type: functional, cell-based; procedure, shortened: as §1
# A-375 [11] = test: Induction of apoptosis in human A375 cells assessed as inhibition of DNA synthesis after 24 hrs by BrdU staining-based ELISA; assay type: functional, cell-based; procedure, shortened: as §2
# HeLa [12] = test: Induction of apoptosis in human HeLa cells assessed as inhibition of DNA synthesis after 24 hrs by BrdU staining-based ELISA; assay type: functional, cell-based; procedure, shortened: as §2
# Caco-2 [13] = test: Induction of apoptosis in human Caco2 cells assessed as late apoptotic cells at 0.05 uM after 48 hrs by Annexin V/propidium iodide staining-based flow cytometric analysis (reference value: 2.20 +/- 0.77%); assay type: functional
# Caco-2 [14] = test: Induction of apoptosis in human Caco2 cells assessed as late apoptotic cells at 0.5 uM after 24 hrs by Annexin V/propidium iodide staining-based flow cytometric analysis (reference value: 2.20 +/- 0.77%); assay type: functional
# MDA-MB-231 [15] = test: Induction of apoptosis in human MDA-MB-231 cells assessed as inhibition of DNA synthesis at 0.8 to 1.6 uM after 24 hrs by BrdU staining-based ELISA; assay type: functional, cell-based
# Procedure, shortened: (§3)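 BrdU colorimetric cell proliferation ELISA. Cells seeded at 25,000 per well, compounds added 24 h after seeding and incubated 24 h. Cells fixed and the immunoassay run per kit. Absorbance read at 370-492 nm over 3 intervals of 5 min; absorbance difference proportional to BrdU incorporation. Mean of three separate experiments in triplicate, compared with untreated control.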
# [16] = Permeability from basolateral to apical side in human Caco2 cells at 10 to 50 uM after 15 to 90 mins by HPLC analysis; assay type: ADME, cell-based; settings: caco-2, 50 µM
# Procedure, shortened: (§4)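 Caco-2 cells seeded at 400,000 per polycarbonate transwell insert (0.4 μm pore) and grown in DMEM for 19-22 days to confluence at 37°C, 5% CO2. TEER checked before and after each run. Compound in donor chamber, buffer in receiver. Run at 37°C with 50 rpm orbital shaking. Receiver sampled at 15, 30, 60 and 90 min with buffer replacement; donor sampled at start and end. HPLC quantitation; three independent experiments.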
# Caco-2 [17] = test: Induction of apoptosis in human Caco2 cells assessed as early apoptotic cells at 0.5 uM after 48 hrs by Annexin V/propidium iodide staining-based flow cytometric analysis (reference value: 0.72 +/- 0.03%); assay type: functional
# HeLa [18] = test: Induction of apoptosis in human HeLa cells assessed as inhibition of DNA synthesis at 0.8 to 1.6 uM after 24 hrs by BrdU staining-based ELISA; assay type: functional, cell-based; procedure, shortened: as §3
# HeLa [19] = test: Induction of apoptosis in human HeLa cells assessed as p53 phosphorylation at Ser15 by Western blotting analysis; assay type: functional, cell-based
# Procedure, shortened: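 Cells treated 24 h. About 10^6 cells lysed on ice 15 min in Hepes pH 7.4/Triton X-100 buffer with phosphatase and protease inhibitors, then spun 13,000 × g. 30 µg protein run on 12% SDS-PAGE and blotted to nitrocellulose. Primary anti-phospho-p53 (Ser15) and anti-p53 at 1:1000 for 2 h at room temperature, then HRP secondary and ECL densitometry. Results referred to untreated control.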
# Caco-2 [20] = test: Induction of apoptosis in human Caco2 cells assessed as necrotic cells at 0.05 uM after 24 hrs by Annexin V/propidium iodide staining-based flow cytometric analysis (reference value: 0.41 +/- 0.02%); assay type: functional
# Caco-2 [21] = test: Induction of apoptosis in human Caco2 cells assessed as vital cells at 0.05 uM after 24 hrs by Annexin V/propidium iodide staining-based flow cytometric analysis (reference value: 96.67 +/- 1.02%); assay type: functional
# [22] = Cytotoxicity against human Caco2 cells after 24 hrs by MTT assay; assay type: functional, cell-based; settings: Caco-2, 24 h
# [23] = Permeability from apical to basolateral side in human Caco2 cells at 10 to 50 uM after 15 to 90 mins by HPLC analysis; assay type: ADME, cell-based; settings: caco-2, 50 µM; procedure, shortened: as §4
smiles,measurement,setting,value
CC[C@@]1(O)C(=O)OCc2c1cc1n(c2=O)Cc2cc3c(CN(C)C)c(O)ccc3nc2-1.Cl [TOPOTECAN HYDROCHLORIDE],Papp A→B at 50 µM,[1],1.77 ×10⁻⁶ cm/s
same,Activity,Caco-2 [2],45.2%
same,Activity,Caco-2 [3],19.54%
same,Activity,Caco-2 [4],8.54%
same,IC50,MDA-MB-231 [5],473 nM
same,efflux ratio at up to 50 µM,[6],> 1
same,IC50,A-375 [7],162 nM
same,Activity,Caco-2 [8],2.36%
same,IC50,Jurkat,127 nM
same,inhibition,MDA-MB-231 [9],Dose-dependent effect
same,IC50,HeLa [10],380 nM
same,inhibition,A-375 [11],Dose-dependent effect
same,inhibition,HeLa [12],Dose-dependent effect
same,Activity,Caco-2 [13],48.06%
same,Activity,Caco-2 [14],33.98%
same,Activity,MDA-MB-231 [15],Active
same,permeability,[16],permeable
same,Activity,Caco-2 [17],5.74%
same,Activity,HeLa [18],Active
same,Activity,HeLa [19],inactive
same,Activity,Caco-2 [20],3.64%
same,Activity,Caco-2 [21],71.4%
same,IC50,[22],119 nM
same,permeability,[23],permeable
